Measured values from PubChem BioAssay AID651740 (Broad Institute, 2012).
Among all 5,600 compounds or so, about 1,200 (21%) were called active. About 3% were inconclusive and are not listed.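 The calls were made as follows: active = mean inhibition above about 95%, with at least 55% of replicates also reaching it (limit read from the data); inconclusive = meets just one of the two conditions; inactive = meets neither condition.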 The list is a sample of the results.

Experiment: inhibitors of intracellular T. cruzi replication, confirmation, NIH3T3 host cells, beta-gal parasites, cherry-pick, set 2 (AID 651740);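 also: plate controls were neutral control median for no effect and positive control median for full effect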
Conditions: T. cruzi beta-gal in NIH3T3, GalScreen luminescence, 90 h; at 2.09 µM; hits give high values
In short: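 Material: T. cruzi Tulahuen C4 (beta-gal) in NIH/3T3 cells | Schedule: Host attachment 3 h, co-culture ≥90 h, lysis 60 min | Signal: GalScreen lysis and luminescent beta-gal signal | Also added: 5000 beta-gal T. cruzi trypomastigotes per well | Compound: Single point, 100 nL compound in DMSO pinned per well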

Structure (SMILES)	inhibition
C[C@@H]1CCCCO[C@H](CN(C)S(=O)(=O)c2ccc(F)cc2)[C@H](C)CN([C@@H](C)CO)C(=O)c2cc(NS(=O)(=O)c3ccccc3)ccc2O1	47.8% (inactive)
O=C(CN1CCOCC1)N1CCCCN2[C@H](CO)[C@H](c3ccc(-c4ccccc4)cc3)[C@@H]2C1	49.3% (inactive)
C[C@@H]1CCCCO[C@H](CN(C)Cc2ccccc2)[C@H](C)CN([C@H](C)CO)C(=O)c2cc(NS(=O)(=O)c3ccc(Cl)cc3)ccc2O1	107% (active)
O=C(C[C@H]1CC[C@@H]2[C@H](COC[C@H](O)CN2Cc2ccc(Oc3ccccc3)cc2)O1)N1CCN(c2ccccc2)CC1	21.7% (inactive)
C[C@@H]1CCCCO[C@@H](CN(C)S(=O)(=O)c2ccc(Cl)cc2)[C@H](C)CN([C@@H](C)CO)C(=O)c2cc(NC(=O)Cc3ccccc3)ccc2O1	80.6% (inactive)
COc1ccc(C#Cc2ccc([C@@H]3[C@@H](CO)N4CCCCN(C(=O)c5ccncc5)C[C@@H]34)cc2)cc1	30% (inactive)
C[C@H](CO)N1C[C@H](C)[C@H](CN(C)Cc2ccc(C(F)(F)F)cc2)Oc2ccc(NS(=O)(=O)c3ccc(Cl)cc3)cc2C1=O	74% (inactive)
Cc1cc(C(=O)Nc2cccc3c2O[C@@H](CN(C)Cc2ccc(C(=O)Nc4ccccc4N)cc2)[C@H](C)CN([C@@H](C)CO)C3=O)n(C)n1	63.4% (inactive)
C[C@@H]1CN([C@@H](C)CO)S(=O)(=O)c2ccc(/C=C/c3ccccc3)cc2O[C@H]1CN(C)Cc1ccccc1	106% (active)
C[C@@H]1CN([C@H](C)CO)C(=O)c2cc(NC(=O)Nc3ccc(F)cc3)ccc2O[C@@H](C)CCCCO[C@@H]1CN(C)CC1CCCCC1	104% (active)
CC(C)C#Cc1ccc([C@H]2[C@H](CO)N3CCCCN(C(=O)NC(C)C)C[C@@H]23)cc1	-8.04% (inactive)
C[C@@H]1CN([C@H](C)CO)S(=O)(=O)c2ccc(C3=CCCC3)cc2O[C@H]1CN(C)Cc1ccccc1F	73.8% (inactive)
C[C@@H]1CN([C@H](C)CO)S(=O)(=O)c2ccc(C#CC3CCCC3)cc2O[C@@H]1CN(C)C(=O)Cc1ccncc1	66.3% (inactive)
O=C(CN1CCOCC1)N1CCCCN2[C@@H](CO)[C@H](c3ccc(/C=C/c4ccccc4)cc3)[C@@H]2C1	25.9% (inactive)
C[C@@H]1CN([C@H](C)CO)C(=O)c2cc(C#CC3CCCCC3)cnc2O[C@@H]1CN(C)C(=O)NC1CCCC1	66.9% (inactive)
CC(C)CC#Cc1ccc2c(c1)O[C@H](CN(C)Cc1ccccc1F)[C@@H](C)CN([C@@H](C)CO)S2(=O)=O	113% (active)
Cc1cccc(-c2ccc([C@@H]3[C@@H](CO)N4CCCCN(S(=O)(=O)c5cccs5)C[C@H]34)cc2)c1	94.4% (inactive)
C[C@H](CO)N1C[C@H](C)[C@H](CN(C)Cc2cccnc2)Oc2cc(C#CC3CCCC3)ccc2S1(=O)=O	82.9% (inactive)
C[C@@H]1CN([C@H](C)CO)S(=O)(=O)c2ccc(C#C[C@@H](C)O)cc2O[C@@H]1CN(C)Cc1ccc(-c2ccccc2)cc1	96.9% (active)
COc1ccc(NC(=O)N(C)C[C@@H]2OCCCC[C@@H](C)Oc3ccc(NS(=O)(=O)c4ccc(Cl)cc4)cc3C(=O)N([C@H](C)CO)C[C@H]2C)cc1	44.3% (inactive)

Structure (SMILES)	inhibition
C[C@@H]1CN([C@H](C)CO)C(=O)Cc2cc(NC(=O)Cc3ccccc3)ccc2O[C@H]1CN(C)Cc1ccc(Oc2ccccc2)cc1	20.7% (inactive)
COc1ccc(NC(=O)N2CC[C@@H]3[C@@H](CO)N(C)c4ccc(-c5cccc(F)c5)cc4[C@@H]32)cc1	106% (active)
C[C@H]1CCCCO[C@H](CN(C)Cc2ccc(C(F)(F)F)cc2)[C@@H](C)CN([C@@H](C)CO)C(=O)c2cc(NC(=O)C3CCCCC3)ccc2O1	111% (active)
O=C(C1CCC1)N1CCCCN2[C@H](CO)[C@H](c3ccc(-c4cccc(F)c4)cc3)[C@@H]2C1	62% (inactive)
C[C@@H]1CN([C@H](C)CO)C(=O)CCCn2nncc2CO[C@@H]1CN(C)Cc1ccc(C(=O)Nc2ccccc2N)cc1	59.4% (inactive)
Cc1ccc(S(=O)(=O)Nc2ccc3c(c2)C(=O)N([C@H](C)CO)C[C@H](C)[C@H](CN(C)Cc2ccc(Cl)c(Cl)c2)O3)cc1	74% (inactive)
CN1c2ccc(-c3ccccc3)cc2[C@H]2[C@H](CCN2C(=O)Cc2ccccn2)[C@H]1CO	72.9% (inactive)
C[C@@H](O)C#Cc1ccc([C@@H]2[C@H](CO)N3CCCCN(S(=O)(=O)c4ccccc4)C[C@@H]23)cc1	12% (inactive)
C/C=C/c1ccc([C@H]2[C@@H](CNC(C)C)N(c3nc(CC)cs3)[C@H]2CO)cc1	89.5% (inactive)
C[C@H](CO)N1C[C@H](C)[C@@H](CN(C)S(=O)(=O)c2ccccc2)Oc2ncc(C#Cc3ccccc3F)cc2C1=O	93% (inactive)
CC(=O)NC[C@@H]1[C@@H](c2ccc(-c3ccccc3F)cc2)[C@@H](CO)N1C(=O)C1CC1	14.2% (inactive)
CC(C)NC(=O)N(C)C[C@H]1OCc2cn(nn2)CCCC(=O)N([C@@H](C)CO)C[C@H]1C	-10.9% (inactive)
CC(=O)N(C)C[C@@H]1[C@@H](c2ccc(-c3ccccc3F)cc2)[C@@H](CO)N1C(C)=O	26.5% (inactive)
OC[C@H]1[C@H](c2ccc(-c3cccc(F)c3)cc2)[C@@H]2CN(Cc3cncnc3)CCCCN12	60.7% (inactive)
C[C@H](CO)N1C[C@H](C)[C@@H](CN(C)Cc2ccc(C(F)(F)F)cc2)OCCCC[C@H](C)Oc2ccc(NC(=O)C3CCCCC3)cc2C1=O	106% (active)
CCCC#Cc1ccc([C@H]2[C@H](CO)N3CCCCN(C(=O)c4ccc5c(c4)OCO5)C[C@@H]23)cc1	42.1% (inactive)
CN1C(=O)c2cc(NC(=O)c3cnccn3)ccc2OC[C@@H]2O[C@@H](CC(=O)N[C@H]3CCN(Cc4ccccc4)C3)CC[C@H]21	32.2% (inactive)
CC(C)(O)C#Cc1ccc([C@@H]2[C@H](CO)N3CCCCN(C(=O)c4cccc(F)c4)C[C@@H]23)cc1	-0.041% (inactive)
CC(C)CC#Cc1cnc2c(c1)C(=O)N([C@@H](C)CO)C[C@@H](C)[C@H](CN(C)C(=O)Cc1ccncc1)O2	29.7% (inactive)
O=C(Cc1ccccc1)N1CC[C@H]2[C@H](CO)Nc3ccc(-c4ccccc4F)cc3[C@H]21	64.2% (inactive)

Structure (SMILES)	inhibition
O=S(=O)(Cc1ccccc1)N1CCCCN2[C@@H](CO)[C@H](c3ccc(-c4cccnc4)cc3)[C@@H]2C1	62.1% (inactive)
C[C@@H]1CCCCO[C@@H](CN(C)Cc2ccc(Cl)c(Cl)c2)[C@H](C)CN([C@H](C)CO)C(=O)c2cc(NC(=O)Nc3ccc(F)cc3)ccc2O1	112% (active)
C[C@H]1CN([C@@H](C)CO)C(=O)c2cc(C#CC3CCCCC3)cnc2O[C@H]1CN(C)S(=O)(=O)c1ccccc1	77% (inactive)
Cc1ccc(S(=O)(=O)Nc2ccc3c(c2)C(=O)N([C@H](C)CO)C[C@H](C)[C@H](CN(C)C(=O)Nc2ccc(F)cc2)OCCCC[C@H](C)O3)cc1	71.2% (inactive)
C[C@@H]1CN([C@@H](C)CO)C(=O)CCCn2cc(nn2)CO[C@@H]1CN(C)S(=O)(=O)c1ccccc1F	34.3% (inactive)
O=C(NCc1ccccn1)[C@@H]1[C@@H](CO)[C@@H]2Cn3c(ccc(/C=C/c4ccccc4)c3=O)[C@H]1N2CC1CC1	22.2% (inactive)
N#Cc1ccc(-c2ccc3c(c2)[C@@H]2[C@@H](CCN2C(=O)Cc2ccncc2)[C@@H](CO)N3)cc1	54.9% (inactive)
O=C(C1CCC1)N1CCCCN2[C@H](CO)[C@H](c3ccc(-c4ccncc4)cc3)[C@@H]2C1	24.4% (inactive)
C[C@H](CO)N1C[C@H](C)[C@@H](CN(C)S(=O)(=O)c2ccc(F)cc2)Oc2cc(C3=CCCC3)ccc2S1(=O)=O	78.5% (inactive)
N#C[C@@H]1[C@@H](c2ccc(C#Cc3cccc(F)c3)cc2)[C@@H](CO)N1C(=O)C1CCC1	62.2% (inactive)
C[C@@H]1CN([C@H](C)CO)S(=O)(=O)c2ccc(C#Cc3ccncc3)cc2O[C@@H]1CN(C)S(=O)(=O)c1ccc(F)cc1	22.2% (inactive)
CN1C(=O)c2cc(NC(=O)c3cnccn3)ccc2OC[C@@H]2O[C@H](CC(=O)N[C@@H]3CCN(Cc4ccccc4)C3)CC[C@@H]21	93.2% (inactive)
CC(C)NC(=O)N1[C@H](C#N)[C@H](c2ccc(C#CC3CCCCC3)cc2)[C@H]1CO	117% (active)
C[C@H]1CN([C@@H](C)CO)C(=O)c2cccc(NS(=O)(=O)c3cn(C)cn3)c2O[C@@H]1CN(C)CC1CCCCC1	29.6% (inactive)
OC[C@@H]1Nc2ccc(-c3cccc(F)c3)cc2[C@H]2[C@@H]1CCN2Cc1ccncc1	55.6% (inactive)
OC[C@@H]1[C@H](c2ccc(C#Cc3ccccc3)cc2)[C@@H]2CN(Cc3cncnc3)CCCCN12	90.4% (inactive)
O=C(Nc1cc(F)ccc1F)N1CCCCN2[C@H](CO)[C@@H](c3ccc(-c4cncnc4)cc3)[C@H]2C1	13.7% (inactive)
Cc1noc(C)c1S(=O)(=O)Nc1ccc2c(c1)C(=O)N([C@@H](C)CO)C[C@H](C)[C@@H](CN(C)C(=O)Nc1cccc3ccccc13)OCCCC[C@H](C)O2	42.4% (inactive)
O=C(Nc1cccc(F)c1)N1CCCCN2[C@H](CO)[C@H](c3ccc(C#CC4CC4)cc3)[C@@H]2C1	89.3% (inactive)
